According to ChEMBL document CHEMBL4513216, “Probing the Open Global Health Chemical Diversity Library for Multistage-Active Starting Points for Next-Generation Antimalarials” (ACS Infect Dis, 2020):

Experiment: Toxicity liver stage against HepG2, at 10uM
Assay type: cell-based
Parameters: test concentration 10 uM, cell line HepG2-A16-CD81EGFP
Details: human, HepG2-A16-CD81EGFP cells; read-out: INHIBITION
How it was run: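 Uninfected HepG2-A16-CD81EGFP cells, 3 × 10^3 per well, 1536-well, plated on prespotted compound at 10 μM final, parasite-free screening media added to match infected plates; puromycin 10 μM positive, DMSO 0.5% negative; run in parallel with 48 h PbLuc assay at 37 °C, 5% CO2; viability by CellTiter-Glo luminescence, normalized to controls.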

Compound | cytotoxicity at 10 µM
COc1ccc(-c2nc(C)cc(SCC(N)=O)n2)cc1 | 5.64%
CCC(=O)N1CCC(c2cc(Nc3ncccn3)nc(C)n2)C1 (configuration not stated) | -24%
O=C(Cn1cc(-c2ccccc2)cn1)NC(C1CC1)C1CC1 | -5%
CN(CC(=O)NC1(C)CCS(=O)(=O)C1)Cc1ccc(Br)cc1 (configuration not stated) | -1.4%
CCCc1cc(CN(C)C2CC(C)(C)NC(C)(C)C2)n[nH]1 | -16.7%
COCCN1C(=O)C[C@@H]2[C@H]1CCN2C(=O)c1ccc[nH]1 | -1.34%
O=C(Nc1ccccc1F)NC1(CO)CCOCC1 | -46.4%
Cn1ncc2c(NCCOCc3ccccc3)nc(C3CCCC3)nc21 | 9.67%
Cn1nc(C2CCCN(Cc3cc(F)cc(F)c3)C2)c2nccnc21 (configuration not stated) | -16.3%
Nc1nnc(SCc2cc(=O)n3c4c(sc3n2)CCCC4)[nH]1 | -4.19%
O=C(c1cnccn1)N1C[C@@H]2[C@@H](C1)OCC(=O)N2CC1CCCC1 | 1.58%
Cc1cc(N(C)Cc2noc(C)n2)n2nc(C)c(C)c2n1 | 14.4%
COc1c(C)cnc(CN2CCOC(Cn3nc(C)nc3C)C2)c1C (configuration not stated) | -13.1%
CC(C)Oc1cccc(-c2nc3c([nH]2)CCCNC3=O)c1 | 27.3%
Cc1n[nH]c(C)c1CN1CCC(c2cc(C(C)C)n[nH]2)CC1 | -6.88%
O=C(Cn1ccc2ccc(Cl)cc21)NCc1ccc(C(=O)O)cc1 | 7.91%
COCC(=O)N1CCCC1c1cc(Nc2nnc(C)s2)nc(C)n1 (configuration not stated) | -6.15%
CN(C)C(=O)N1CCN(CCCOc2ccccc2)[C@H]2CS(=O)(=O)C[C@H]21 | 0.666%
CC(Cc1ccco1)NS(=O)(=O)N1CCCCCC1 (configuration not stated) | 2.29%
CCOCC1CN(C(=O)c2cccn2C)Cc2cnn(CC3CC3)c21 (configuration not stated) | 8.37%
CC(C)=CCCC1(C)CCC(=O)N(CCc2nc(N)cc(O)n2)C1 (configuration not stated) | 0.361%

Compound | cytotoxicity at 10 µM
Cn1cc(CNC2CCc3ncnn3C2)c(-c2cccnc2)n1 (configuration not stated) | -5.92%
Cc1nsc2ncc(C(=O)N3CCCC3c3cnn(C)c3)cc12 (configuration not stated) | -1.8%
Cc1nc(C2(NCC(=O)NCc3cccs3)CCCCC2)no1 | 1.17%
CC[C@H]1N(C)CCC[C@]12CCC(=O)N2Cc1ccncc1 | 7.99%
CC(=O)N1CC(C(=O)NC(C)c2cnn(C)c2C)C1 (configuration not stated) | 4.65%
Fc1ccc(-c2cnc(C3CCNCC3)cn2)cc1 | -7.14%
Cc1ccc2cccc(S(=O)(=O)N(C)C3CCCN(C)C3)c2n1 (configuration not stated) | 1.5%
OC1CCN(c2ccccc2NCc2nc(-c3cccs3)no2)CC1 | 10.8%
COCC1CC2(CCN(C(=O)c3ccc(F)cc3C)CC2)CO1 (configuration not stated) | -108%
CC(=O)Nc1nc(CN2CCn3c(nnc3C(C)C)C2)cs1 | -2.17%
CNS(=O)(=O)c1ccc(CN2CCCN(c3ccccc3)CC2)cc1 | 10.9%
Cc1cc(NC(=O)NCC(O)c2ccc(Cl)cc2Cl)n(C)n1 (configuration not stated) | -5.38%
COCCNC(=O)c1sc2ccccc2c1C1CCC(CN)CC1 (configuration not stated) | -2.98%
Cc1ccc2c(c1)C(NCc1nnc3n1CCCCC3)CCCO2 (configuration not stated) | -3.39%
CSc1nccc(N2CCC3(CCCN(Cc4cccc(C)c4)C3)C2)n1 (configuration not stated) | 12.1%
Cc1noc(C)c1CN1CCO[C@H]2CN(Cc3cccnc3)C[C@H]21 | -2.61%
Cc1n[nH]cc1CNC(=O)CCCc1cccs1 | -52.3%
O=S(=O)(Cc1ccccc1)NCC1CCCN(Cc2cccs2)C1 (configuration not stated) | 3.3%
COc1ccc(CN2CC(O)CN(C(=O)OCC(C)(C)C)CC2=O)cc1 (configuration not stated) | 2.55%
Cc1ncc2c(n1)CN(Cc1nc3c(F)cccc3[nH]1)CC2 | -4.74%
O=C(CN1CCCc2c(F)cc(Br)cc21)N1CCN(C(=O)C2CC2)CC1 | -5.06%

Compound | cytotoxicity at 10 µM
NC(=O)C1CCN(C(=O)CCSCc2ccccc2)CC1 | 4.22%
O=C(CSC1CCc2ccccc2NC1=O)NCc1cccs1 (configuration not stated) | -2%
CC(C)CCN1CCNC(=O)C1CC(=O)N1CCc2sccc2C1 (configuration not stated) | -7.01%
Cc1ccc(F)c(OC2(C(=O)O)CCN(C(=O)c3ccncc3)CC2)c1 | 5.03%
COC1CCN(C(=O)c2c(Cl)c3ccccc3n2C)CC1 | 4.39%
CC(NC(=O)C1=NN(C)C(=O)CC1)c1ccccc1Cl (configuration not stated) | 0.665%
OC1CCCOC12CCN(CCCOc1ccccc1F)CC2 (configuration not stated) | 3.4%
CC(C)c1nc2c(n1C)CCN(Cc1nc(-c3ccsc3)no1)C2 | -6.46%
Cc1noc([C@H]2COC[C@H]3CN(C(=O)Cc4cccc(F)c4)C[C@H]32)n1 | 6.93%
c1cnc(N2CCOCC3(CNCCO3)C2)nc1 (configuration not stated) | -112%
OC1CCN(c2ccccc2NCc2nc(-c3ccoc3)no2)CC1 | 14.5%
CC(C)NC(=O)N1CCCC2(CCCCN2)C1 (configuration not stated) | 11.4%
O=S(=O)(N1CCOCC1)N1CCOC(CCc2ccccc2)C1 (configuration not stated) | -2.55%
Cc1ccsc1C(=O)NCc1ccnc(N2CCN(C)CC2)c1 | -8.6%
Cc1ccc(C(C)NC(=O)CNCCn2cccn2)cc1C (configuration not stated) | -6.63%
CCn1nc2c(cc1=O)CN(CCCOc1ccc(C#N)cc1)CC2 | 14%
CCCC(=O)N1CCC2(CC1)OCCO2 | 5.22%
Cc1cc(N2CCN(Cc3nccn3C)CC2)cc(C)n1 | 15.7%
COC(=O)N1C[C@@H]2CC[C@H]1CN(Cc1ccncc1)C2 | -10%
COCCCNC(=O)N1CCCC(c2nncn2C)C1 (configuration not stated) | -19.7%
Cc1ncnc2c1CCN(C(=O)c1cccc(F)c1)CC2 | 8.27%

Compound | cytotoxicity at 10 µM
O=C(c1ccco1)N1CC[C@H]2[C@H]1CCN2S(=O)(=O)C1CC1 | 9.22%
CCOC1CCCN(C(=O)c2cnc3c(cnn3C3CCCC3)c2)C1 (configuration not stated) | -3.74%
Cc1nn(C)c(C)c1CC(=O)N1CCCC(n2ccnc2C)C1 (configuration not stated) | -5.36%
CCc1cnc(CN2CCCC2c2noc(C3CC3)n2)o1 (configuration not stated) | -4.84%
CC(NC(=O)N(C)CCOc1ccccc1F)c1nncn1C (configuration not stated) | -9.92%
CN1CCCN(c2ncnc(N3CCOCC3)c2N)CC1 | 1.08%
COc1cc(CNC(=O)NCc2c(C)cc(C)[nH]c2=O)ccc1C | -11.5%
O=C(N1CCCO1)[C@]12COC[C@H]1CN(Cc1nccs1)C2 | 9.31%
Cc1ccc(CNc2ccn(CCc3ccncc3)n2)s1 | 21.8%
COc1ccc(C2(CNC(C)c3nnc(C)o3)CCCCC2)cc1 (configuration not stated) | 4.21%
CCn1cc(C(=O)N(C)[C@@H]2CC[C@@H](N3CCCC3)[C@@H]2O)c(C)n1 | 5.92%
CN(C)CCN(Cc1ccc(Cl)cc1)C(=O)c1cc[nH]n1 | 5.65%
COc1ccc(OC)c(CNCc2c(C(C)C)nn(C)c2N(C)C)c1 | -5.89%
COc1cc(N2CC[C@H](O)[C@@H]2Cc2cnn(C)c2)ncn1 | 1.72%
Clc1ccc2cccnc2c1CN1CCn2c(nnc2C2CC2)C1 | -2.19%
Cn1nnnc1SCCNC(=O)CC1CCc2ccccc21 (configuration not stated) | -2.49%
CN(Cc1cc(-c2cccnc2)no1)C(=O)c1cccn1C | -1.1%
Cn1nccc1C(=O)N1CCOC(Cc2ccc(Cl)cc2)C1 (configuration not stated) | -26%
CN(C)[C@@H]1CCN(C(=O)c2cccc(C#N)c2)[C@H]1Cc1cnn(C)c1 | -72.6%
